Published values of several laboratories.
Lines come from different studies, so protocols differ.
Target: Serine/threonine-protein kinase 32C (STK32C, Homo sapiens, UniProt Q86UX6)

Structure (SMILES) | assay | conditions | remaining binding [%]
F[C@@H]1CCN(c2nccc(-c3cnn4ncccc34)n2)C1 | binding | 1 µM | 89
Cc1cnc(Nc2ccc(C(=O)N3CCC(N4CCCC4)CC3)cc2)nc1-c1cc2ccccc2s1 | binding, competition with immobilised ligand | 1 µM | 100
O=C(N[C@H]1CCCCC/C=C\C2C[C@@]2(C(=O)O)NC(=O)[C@@H]2C[C@@H](Oc3ccncc3)CN2C1=O)OC1CCCC1 (some centres unmarked) | binding, competition with immobilised ligand | 1 µM | 100
N[C@H]1CCN(c2nccc(-c3cnn4ncccc34)n2)C1 | binding | 1 µM | 97
Cc1c(NC(=O)c2cc(C(N)=O)nc3cc(F)ccc23)c(C(F)(F)F)nn1Cc1ccc(C#N)cc1 | binding, competition with immobilised ligand | 1 µM | 69
COc1cnc(Nc2cccc(S(N)(=O)=O)c2)nc1N1CCN(c2ccccc2)CC1 | binding, competition with immobilised ligand | 1 µM | 100
c1cnn2ncc(-c3ccnc(N4CCC45COC5)n3)c2c1 | binding | 1 µM | 68
CO[C@H]1CC[C@H](CNc2ccc(S(=O)(=O)NC(=O)c3ccc(N4CCN(CC5=C(c6ccc(Cl)cc6)CC(C)(C)CC5)CC4)cc3Oc3cnc4[nH]ccc4c3)cc2[N+](=O)[O-])CC1 | cell-free assay, competition with immobilised ligand | 1 µM | 54
C=CC(=O)N1CCC(C(=O)NCC(=O)N2CCN(c3nc(-c4cnc(N)nc4C(F)F)nc(N4CCOCC4)n3)CC2)CC1 | binding, competition with immobilised ligand | 1 µM | 99
C[C@@H]1CCN(c2nccc(-c3cnn4ncccc34)n2)C1 | binding | 1 µM | 83
O=C(NCC1CCOCC1)c1n[nH]cc1NC(=O)c1c(F)cccc1F | binding, competition with immobilised ligand | 1 µM | 100
CN(C)c1ncc(F)c(-c2cnn3ncccc23)n1 | binding | 1 µM | 87
CC(=O)N1CCC(c2ccc(C(=O)NC(=N)N)cc2C(F)(F)F)CC1 | cell-free assay, competition with immobilised ligand | 1 µM | 100
CN(C)c1nccc(-c2cnc3ncccn23)n1 | binding | 1 µM | 100
Cc1nc(Cc2cccc(C(F)(F)F)c2)sc1-c1ccc(C(N)=O)nc1 | cell-free assay, competition with immobilised ligand | 1 µM | 87
COc1ncc2cc3ccccc3nc2c1C#N | cell-free assay, competition with immobilised ligand | 5 µM | 100
CC1CCCN1c1nccc(-c2cnn3ncccc23)n1 (centres unmarked) | binding | 1 µM | 100
COc1cc(-c2cn(C3CCc4c(F)cccc4N(CC(F)(F)F)C3=O)nn2)ccc1-n1cnc(C)c1 (centres unmarked) | cell-free assay, competition with immobilised ligand | 1 µM | 100
O=C(NCCCN1CCOCC1)c1ccc(Nc2nccc(-c3cc4ccccc4s3)n2)cc1 | binding, competition with immobilised ligand | 1 µM | 92
CC(C)(C)c1ccc(-c2nc(CBr)nn2-c2cccc(O)c2)cc1 | cell-free assay, competition with immobilised ligand | 10 µM | 54
Nc1ncc2c(n1)-c1c([nH]c3ccc(C#CC4CC4)cc13)CCCC2 | binding, competition with immobilised ligand | 1 µM | 100
FC(F)(F)Oc1cccc(-c2cnc3ccc(-c4ccncc4)nn23)c1 | binding, competition with immobilised ligand | 5 µM | 89
CN1CCN(c2cnc3c(C4CCN(C(=O)c5ccc(OC(F)(F)F)cc5N)CC4)ncnc3c2)CC1 | cell-free assay, competition with immobilised ligand | 1 µM | 100
C[C@@H]1CN(c2ccc3ncc(-c4ccc5[nH]nc(C6CC6)c5c4)n3n2)C[C@H](C)O1 | binding, competition with immobilised ligand | 0.5 µM | 100
C[C@@H]1CN(c2cc(-c3nn(C)c4ccc(OC5(C)CC5)cc34)ncn2)C[C@H](C)O1 | cell-free assay, competition with immobilised ligand | 1 µM | 100
O=C(c1ccc(Nc2ncc(Cl)c(-c3ccc(Cl)s3)n2)cc1)N1CCC(N2CCCC2)CC1 | binding, competition with immobilised ligand | 1 µM | 100
